Bioassay records as filed in PubChem BioAssay.
Shown are actives, neighbours in structure and some others; about 1.8% of the full set was active somewhere.
M4 antag: blocks acetylcholine activation of human M4 receptor; P08173; hit rate 0.73% among 360,000; AID 624125; CHO-hM4 cells, ACh EC80, Fluo-8 calcium fluorescence; inhibition, % at 3 µM;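 active means inhibition above its plate's cutoff, the mean inhibition of sample wells plus 3 SD, cut at about 27% in these data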
Target sequence (P08173 whole entry, looked up): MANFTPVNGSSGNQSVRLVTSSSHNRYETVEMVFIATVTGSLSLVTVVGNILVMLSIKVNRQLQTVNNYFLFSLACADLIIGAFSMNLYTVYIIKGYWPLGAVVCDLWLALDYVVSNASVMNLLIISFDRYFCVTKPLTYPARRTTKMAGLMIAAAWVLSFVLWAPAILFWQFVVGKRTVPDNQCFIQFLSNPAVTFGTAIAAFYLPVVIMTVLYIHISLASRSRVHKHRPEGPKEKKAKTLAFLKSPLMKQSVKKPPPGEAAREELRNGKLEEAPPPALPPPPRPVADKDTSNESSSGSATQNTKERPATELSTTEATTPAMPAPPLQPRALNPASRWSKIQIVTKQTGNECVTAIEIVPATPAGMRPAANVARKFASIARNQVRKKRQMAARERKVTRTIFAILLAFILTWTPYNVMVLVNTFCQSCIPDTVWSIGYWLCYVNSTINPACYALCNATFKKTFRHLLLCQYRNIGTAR
CHRM4 agonist: agonists of human muscarinic M4 receptor (CHRM4); P08173; CHO-K1 hM4/Gqi5, Fluo-8 calcium fluorescence; vehicle 0%, full acetylcholine response 100%; activation, % at 3 µM; hit rate 0.14% among 360,000;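 active means activation above the run mean over all test wells plus 3 SD, cut at about 32% in these data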;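 further: peak over basal fluorescence ratio per well then scaled between controls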
CHRM5 agonist: agonists of human muscarinic M5 receptor (CHRM5) | P08912 | CHO-K1 hM5 cells, Fluo-8 calcium fluorescence; 0% DMSO wells, 100% maximal acetylcholine response | activation, % at 3 µM | hit rate 0.19% among 360,000 | AID 624037;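 active means activation above the run's mean over test compounds plus 3 SD, cut at about 23% in these data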;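 further: signal is peak over basal fluorescence ratio across the kinetic read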
CHRM5 antagonist: CHRM5 antagonism in calcium assay; P08912; CHO-hM5 cells, Fluo-8 calcium fluorescence, ACh EC80; inhibition, % at 3 µM; hit rate 0.59% among 360,000; AID 624040;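 active means inhibition above a per-plate cutoff, the mean of that plate's test compounds plus 3 SD, cut at about 27% in these data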
M5 PAM: CHRM5 positive allosteric modulation; P08912; CHO-K1 hM5, Fluo-8 calcium, ACh EC20 PAM; 0% = ACh EC20, 100% = ACh EC100; activation, % at 3 µM; hit rate 0.3% among 360,000;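 active means activation above the run cutoff, the mean activation of all test compounds plus 3 SD, cut at about 18% in these data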
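Test system: CHO-K1 hM5 cells / Doses: single-point, 3 µM nominal / Times: Post-acetylcholine fluorescence recording 140 s / Technique: Fluo-8 calcium fluorescence / Measure: Max/basal fluorescence ratio as % of EC20–EC100 ACh window / Benchmarks: low control EC20 acetylcholine (0%), high control EC100 acetylcholine (100%) / Replicates: one well per compound, no replicates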
M4 PAM: CHRM4 positive allosteric modulation; activation, % at 3 µM; hit rate 0.4% among 360,000; CHO-K1 hM4/Gqi5, Fluo-8 calcium fluorescence, ACh EC20; 0% = ACh EC20, 100% = maximal ACh;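 active means activation above its plate's cutoff, the mean activation of sample wells plus 3 SD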
Numbers stand for hits; 0 = inactive.

SMILES	M4 antag	CHRM4 agonist	CHRM5 agonist	CHRM5 antagonist	M5 PAM	M4 PAM
CC(=O)N1CCN(c2ccccc2NC(=O)c2ccco2)CC1	0	0	0	0	0	0
COc1ccccc1N1CCN(/N=C/C(Cl)=C/c2ccccc2)CC1	0	0	0	0	0	0
CC(O)(C#CCN1CCCCC1)c1ccccc1 (stereo not given)	0	0	0	0	0	0
CC(=O)c1sc(NC(=O)CCS(=O)(=O)c2ccccc2)nc1C	0	0	0	0	0	17
COc1cccc(CN(C)C(=O)c2[nH]c(C)c(C(C)=O)c2C)c1OC	0	0	0	0	0	0
COc1ccc(OCCOC(=O)CNC(=O)c2ccc(F)cc2)cc1	0	0	0	0	0	0
Cc1ccc(NC(=O)CSCC(=O)Nc2ccccc2C(=O)NC2CC2)cc1	0	0	0	0	0	0
CCSc1nc(-c2ccco2)ccc1C#N	0	0	0	0	46	0
Nc1nc(Nc2ccccc2)nc(NCc2ccccc2)c1[N+](=O)[O-]	0	0	0	0	0	0
COCCN(C(=O)COC(=O)c1cccnc1Cl)c1c(N)n(Cc2ccccc2)c(=O)[nH]c1=O	0	0	0	0	0	0
Cc1ccc(-c2nnc(N3CCOCC3)c3ccccc23)cc1S(N)(=O)=O	0	0	0	0	19	0
O=[N+]([O-])c1ccc(NN=Cc2cccc(O)c2)nc1	0	0	0	0	0	0
COC(=O)c1ccc(N2CCOCC2)c(NC(=O)c2ccco2)c1	28	0	0	0	0	0
O=C(COC(=O)Cc1cccc(C(F)(F)F)c1)NCc1ccco1	0	0	0	0	0	32
Cc1ccc(Nc2c(-c3ccc(N4CCOCC4)cc3)nc3cnccn23)cc1	0	0	0	0	19	0
Cc1ccc(Nc2nc(NCc3ccccc3)nc3ccsc23)c(C)c1	57.5	38.7	0	31.9	0	0
O=C1c2cccc3cccc(c23)C(=O)N1CC1CCN(CC(O)COc2ccc3ccccc3c2)CC1 (stereo not given)	101	0	0	0	0	0
Cc1ccc(NC(=S)NC(NC(=O)c2ccccc2)C(Cl)(Cl)Cl)c(C)c1 (stereo not given)	0	0	0	0	0	0
N#Cc1c(Cl)nsc1NN	0	0	0	30.9	0	0
CCN1CCN(C(=S)Nc2ccc3nc4n(c(=O)c3c2)CCCCC4)CC1	0	0	0	0	0	27
COc1ccc(NC2c3ccccc3C(=O)N2c2ccccn2)cc1Cl (stereo not given)	79	0	0	0	0	0
CC(C)Cn1c(-c2ccncc2)n[nH]c1=S	0	0	0	0	0	0
O=S(=O)(Nc1cccc(S(=O)(=O)N2CCCC2)c1)c1cccc(Br)c1	0	0	0	0	0	0
CN(C)C(CNC(=O)C1CC(=O)N(c2cccc(C(F)(F)F)c2)C1)c1ccccc1 (stereo not given)	0	0	0	0	0	0
c1ccc(Cn2c(-c3ccccc3)c[n+]3c2SCCC3)cc1	96.5	0	0	96.2	0	0
SMILES	M4 antag	CHRM4 agonist	CHRM5 agonist	CHRM5 antagonist	M5 PAM	M4 PAM
O=[S@]1Oc2ccccc2-c2ccccc21	0	0	0	0	0	0
CCCn1c(NC(=O)CN2C(=O)NC3(CCCCC3)C2=O)nc2ccccc21	0	0	0	0	0	0
CCC1CCCCN1CCCNC(=O)CNC(=O)c1nn(-c2ccc(OC)c(Cl)c2)c(=O)c2ccccc12 (stereo not given)	37	0	0	0	0	0
O=C(c1ccc(S(=O)(=O)Nc2ccccc2)cc1)N1CCCC(C(F)(F)F)C1 (stereo not given)	0	0	35.7	0	0	0
O=C(NN=Cc1ccccc1)NN=Cc1ccccc1	0	0	0	0	0	0
O=C(O)c1ccccc1O	0	0	26	0	0	0
C[C@H](CO)N1C[C@H](C)[C@@H](CN(C)S(=O)(=O)c2cccs2)Oc2ccc(NC(=O)CCC(F)(F)F)cc2C1=O	29	0	0	0	0	0
COc1ccccc1C(=O)Nc1nc(-c2ccc(S(=O)(=O)N3CCOCC3)cc2)cs1	36	0	0	30	0	0
C/C(CS(=O)(=O)c1ccc(Cl)cc1)=N/NC(N)=S	0	0	0	0	0	19.7
COc1cc(/C=C2/SC(=Nc3ccc(O)cc3)NC2=O)cc(OC)c1O	0	0	0	0	0	0
CCOC(=O)c1cc(-c2ccccc2)nn1CCC#N	0	0	0	0	0	0
O=C1CCC(=O)N1N1C(=O)C2C3c4ccccc4C(c4ccccc43)C2C1=O (stereo not given)	0	0	0	0	22.4	0
COc1cc(CCC(=O)O)on1	0	0	0	0	0	0
COc1ccc(CN2C(=O)c3c(c(C)n(C)c3C)C2C(=O)NC2CCC(C)CC2)cc1 (stereo not given)	0	0	0	0	0	0
C=CCN(C(=O)C1CC(=O)N(C2CCCC2)C1)c1nc(-c2ccc(S(C)(=O)=O)cc2)cs1 (stereo not given)	0	32	0	0	0	0
CC1Oc2ccccc2N(CC(=O)NCc2ccccc2)C1=O (stereo not given)	0	0	0	0	0	23
Cc1ccccc1NC(=O)C(C)O/N=C/c1cccc([N+](=O)[O-])c1 (stereo not given)	0	0	0	0	0	0
O=C(NCCS(=O)(=O)N1CCC2(CC1)OCCO2)c1ccc(F)cc1	0	0	0	0	0	0
Cc1ccc(C(=O)CN2C(=O)NC3(CCc4ccccc43)C2=O)s1 (stereo not given)	0	0	0	0	0	0
O=C(CN1C(=O)c2ccccc2S1(=O)=O)c1ccc2c(c1)OCCCO2	0	0	0	0	0	0
NS(=O)(=O)c1ccc(NC(=O)COC(=O)CN2C(=O)C3CC=CCC3C2=O)cc1 (stereo not given)	0	0	0	0	0	0
Cc1ccc(NC(=O)C2C3CCC(O3)C2C(=O)O)c(Br)c1 (stereo not given)	0	0	0	0	19	0
CC(CN(C)C)CN1c2ccccc2Sc2ccccc21 (stereo not given)	82	0	0	98	0	0
CCN1/C(=C/c2ccc3cc(C)cc(C)c3[n+]2CC)Sc2cc(C)ccc21	0	0	0	31	0	0
COc1ccc(C(O)c2nc(-c3cncnc3)cs2)cc1 (stereo not given)	0	0	0	0	0	0
COc1cccc(N2CCN(c3ccc([N+](=O)[O-])cn3)CC2)c1	0	0	0	0	0	17.3
COc1ccc(-c2cc(C(=O)N3CCN(c4ncccn4)CC3)c3ccccc3n2)c(OC)c1	0	0	0	0	0	0
